Laboratory results taken from ChEMBL document CHEMBL4359883, “4(1H)-quinolone derivatives overcome acquired resistance to anti-microtubule agents by targeting the colchicine site of β-tubulin” (Eur J Med Chem, 2019).
Activity calls are given as the source filed them. No cut-off for these calls is given here.

Experiments:
[1] = test system: A549; test: Antiproliferative activity against human A549 cells assessed as reduction in cell viability after 72 hrs by MTS assay; format: functional, cell-based; conditions: A549, 72 h
Procedure, shortened: (§1)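 Cells plated at 2000/well, cultured overnight, then exposed to a range of compound concentrations for 72 h. MTS reagent added for 1–4 h at 37 °C and absorbance read at 490 nm. Cultured in RPMI 1640 or DMEM with 10% heat-inactivated FBS under 5% CO2. Data are the mean of three determinations.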

[2] = Antiproliferative activity against human 82T cells assessed as reduction in cell viability after 72 hrs by MTS assay; format: functional, cell-based; procedure, shortened: as §1
[3] = test system: HT-29; test: Antiproliferative activity against human HT-29 cells assessed as reduction in cell viability after 72 hrs by MTS assay; format: functional, cell-based; conditions: HT-29, 72 h; procedure, shortened: as §1
[4] = test system: DU-145; test: Antiproliferative activity against human DU145 cells assessed as reduction in cell viability after 72 hrs by MTS assay; format: functional, cell-based; conditions: DU-145, 72 h; procedure, shortened: as §1
[5] = test system: CL1-0; test: Induction of apoptosis in human CL1-0 cells assessed as cleaved caspase 3 expression at 20 nM by immunoblotting analysis; format: functional, cell-based; conditions: TDE = time-dependent effect
[6] = test system: NCI-H1975; test: Induction of apoptosis in human NCI-H1975 cells assessed as cleaved caspase 9 after 24 hrs by immunoblotting analysis; format: functional, cell-based
[7] = test system: NCI-H1975; test: Induction of apoptosis in human NCI-H1975 cells assessed as bax protein expression after 24 hrs by immunoblotting analysis; format: functional, cell-based
[8] = test system: CL1-0; test: Induction of apoptosis in human CL1-0 cells assessed as caspase 8 activation at 20 to 40 nM after 24 hrs by immunoblotting analysis; format: functional, cell-based
[9] = test system: NCI-H1975; test: Induction of mitotic arrest in human NCI-H1975 cells assessed as increase in cyclin B1 expression at 40 to 80 nM after 24 hrs by immunoblotting analysis; format: functional, cell-based
[10] = target: Tubulin (Sus scrofa) (UniProt P02554+P02550); test: Inhibition of porcine tubulin at 5 uM in presence of GTP measured every minute for 1 hr by microplate reader analysis; format: protein assay
Sequence of Tubulin (Sus scrofa) (P02550 whole entry, looked up): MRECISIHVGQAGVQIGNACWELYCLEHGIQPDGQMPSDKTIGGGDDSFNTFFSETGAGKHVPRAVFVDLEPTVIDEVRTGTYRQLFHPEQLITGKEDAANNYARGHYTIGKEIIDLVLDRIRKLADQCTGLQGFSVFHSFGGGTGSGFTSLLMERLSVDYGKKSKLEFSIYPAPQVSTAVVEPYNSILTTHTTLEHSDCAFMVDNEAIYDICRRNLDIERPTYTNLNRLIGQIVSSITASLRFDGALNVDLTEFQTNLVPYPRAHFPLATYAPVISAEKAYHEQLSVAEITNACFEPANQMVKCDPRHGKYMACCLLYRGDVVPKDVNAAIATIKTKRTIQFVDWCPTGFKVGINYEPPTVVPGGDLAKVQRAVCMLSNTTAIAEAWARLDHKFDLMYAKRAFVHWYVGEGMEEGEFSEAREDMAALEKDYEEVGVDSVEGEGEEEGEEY
Sequence of Tubulin (Sus scrofa) (P02554 whole entry, looked up): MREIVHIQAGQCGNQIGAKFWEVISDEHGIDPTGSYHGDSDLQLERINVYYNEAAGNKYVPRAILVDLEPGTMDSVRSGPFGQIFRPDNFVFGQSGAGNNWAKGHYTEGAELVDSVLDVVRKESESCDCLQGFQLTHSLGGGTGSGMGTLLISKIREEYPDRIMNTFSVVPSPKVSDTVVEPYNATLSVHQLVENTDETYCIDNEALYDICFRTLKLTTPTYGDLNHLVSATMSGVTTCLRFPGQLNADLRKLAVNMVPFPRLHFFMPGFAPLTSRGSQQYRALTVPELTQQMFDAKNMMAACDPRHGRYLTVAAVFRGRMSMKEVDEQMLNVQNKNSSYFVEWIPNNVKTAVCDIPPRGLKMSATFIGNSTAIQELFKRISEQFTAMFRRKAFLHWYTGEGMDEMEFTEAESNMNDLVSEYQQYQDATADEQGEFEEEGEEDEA

[11] = test system: NCI-H1975; test: Induction of apoptosis in human NCI-H1975 cells assessed as increase in cyclin B1 expression at 25 to 50 nM after 24 hrs by immunoblotting analysis; format: functional, cell-based
[12] = target: T1, Tubulin (Homo sapiens) (UniProt P68371+Q9H4B7+P0DPH7+P68366+Q13509+Q71U36+P04350+Q3ZCM7+P07437+P68363+Q9BQE3+Q6PEY2+Q13885+Q9BVA1+Q9BUF5); test: Inhibition of microtubule polymerization in human NCI-H1975 cells at 25 nM after 6 hr followed by DAPI staining based confocal microscopic analysis; format: cell-based
Procedure, shortened: (§2)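 Cells exposed for 6 h, fixed in 3.7% paraformaldehyde, permeabilized with 0.1% Triton X-100. Stained with anti-α-tubulin (1:1000) overnight at 4 °C, FITC secondary 1 h at 37 °C, nuclei counterstained with DAPI. Imaged by confocal laser scanning microscopy.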

[13] = test system: MDA-MB-231; test: Antitumour activity against human MDA-MB-231 cells xenografted in Balb/c mouse assessed as […] at 8 mg/kg, ip administered three times per week and measured on day 35 (reference value: 218 +/- 20.9 mm3); format: functional
Procedure, shortened: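 MDA-MB-231 tumours established in the right flank of 6-week-old BALB/c nude mice. Compound dissolved in DMSO was given ip three times weekly, with a DMSO vehicle group. Tumour volume calculated as 0.5W²L, measured before each dose and compared on day 35.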

[14] = Toxicity in Balb/c mouse xenografted with human MDA-MB-231 cells assessed as effect on body mass at 4 to 8 mg/kg, ip administered 3 times per week for 35 days; format: organism-based; conditions: in vivo, 840 h
Procedure, shortened: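 MDA-MB-231 tumors established in right flank of 6-week-old BALB/c nude mice; once established, 4 or 8 mg/kg compound in DMSO, or DMSO vehicle, injected intraperitoneally three times weekly. Body mass measured before each injection.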

[15] = test system: Homo sapiens; test: Induction of apoptosis in human KBtax cells xenografted in Balb/c mouse at 8 mg/kg, ip administered 3 times per week and measured after 21 days by TUNEL staining based histological analysis; format: functional, organism-based
Procedure, shortened: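 1×10^7 KBtax cells injected subcutaneously into the right flank of 6-week-old BALB/c nude mice (n = 5 per group). Once tumors established, compound in DMSO given ip three times a week for 21 days. Tumor sections stained with H&E and by TUNEL.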

[16] = Toxicity in Balb/c mouse xenografted with human KBtax cells assessed as serum creatinine level at 8 mg/kg, ip administered 3 times per week and measured after 21 days (reference value: 0.22 +/- 0.02 mg/dl); format: organism-based; conditions: in vivo, 504 h
[17] = species: Homo sapiens; test: Induction of mitotic arrest in human KBtax cells assessed as increase in cyclin-B1 expression at 30 to 60 nM after 24 hrs by immunoblotting analysis; format: functional, cell-based
[18] = target: T1, Tubulin (Homo sapiens); test: Inhibition of microtubule polymerization in human KBtax cells at 30 nM after 6 hrs by DAPI staining based scanning confocal microscopic analysis; format: cell-based; procedure, shortened: as §2
[19] = species: Homo sapiens; test: Induction of morphological changes in human KBtax cells assessed as disruption of mitotic spindle arrangement at 30 nM after 6 hrs by DAPI staining based confocal microscopic analysis; format: functional, cell-based; procedure, shortened: as §2

IC50 [1] [nM] | IC50 [3] [nM] | IC50 [4] [nM] | tubulin inhibition call (active/not active) [10] | inhibition [12] | inhibition [18] | SMILES | IC50 [2] [nM] | Activity [5] | Activity [6] | Activity [7] | Activity [8] | Activity [9] | Activity [11] | Activity [13] [mm3] | Activity [14] | Activity [15] | Activity [16] [mg/dL] | Activity [17] | Activity [19]
20 | 48 | 47 | Active |  |  | CCOC(=O)c1ccc2nc(-c3ccccc3)cc(O)c2c1 | 35 | Tde | Dose-dependent effect | Dose-dependent effect | inactive | Active |  |  |  |  |  |  | 
 |  |  |  | Active | Active | CCOC(=O)c1ccc2[nH]c(-c3cccc(F)c3)cc(=O)c2c1 |  |  |  |  |  |  | Active | 73.6 | Non-Toxic | Active | 0.26 | Active | Active
